Rows were chosen to be rich in hits. Some 2% of all compounds tested hit in one or more screens of this group.
CaV13 ICDI inh – Disruptors of the CACNA1D IQ motif to Ca2+-dependent inactivation inhibitor domain association, primary screening, Förster resonance energy transfer in intact living …. AID 743397. 340,000 compounds, 0.098% hits. HEK cells, CFP/YFP FRET ICDI-IQ, plate reader, 10 min; percent FRET-ratio fall versus neutral wells. inhibition, % at 12.3 µM;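 active = mean replicate inhibition of at least 30% and at least 1% of replicates passing that level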;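 note: 0% = median of the neutral control wells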
TROY signal inh – TROY signaling inhibition; Q293 LMP1-TROYcd NF-kB luciferase reporter, 4 h; inhibition, % at 10 µM; 360,000 compounds, 0.98% hits; AID 1347056;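 active = compounds whose plate-normalised and pattern-corrected inhibition of the luciferase reporter signal at the single screening dose is 50% or more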
XiGFP reactiv – activators of X-chromosome reactivation in mouse fibroblasts; XiGFP mouse fibroblasts, % GFP-positive cells imaging, 3 d; cells co-treated with 5-aza-dC sensitizer; scaled so ellipticine positive control = 100%; activation, % at 7.58 µM; 360,000 compounds, 0.055% hits;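 active = mean normalized replicate activation at least 10% and every replicate at or above 10%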;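 note: 0% = median of on-plate neutral control wells and 100% = ellipticine 6 µM median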
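System: 68-5-11 XiGFP fibroblast line | Buffer or medium: DMEM containing 5-aza-dC | Compound: Single point | Times: Compounds 3 days, fix/stain 15 min at room temperature | Benchmarks: Positive control ellipticine, 6 µM final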
TWEAK-Fn14 inh – inhibitors of TWEAK-Fn14 interaction signaling. TWEAK-stimulated Fn14 reporter cells, luciferase luminescence, 8 h. inhibition, % at 10 µM. 360,000 compounds, 2% hits. AID 1159606; in the data active = inhibition above about 50%
LGR2 inh – inhibitors of bursicon-induced Drosophila LGR2 receptor cAMP signaling. 380,000 compounds, 0.35% hits. HEK293 LGR2, CRE-luciferase, bursicon-stimulated, 4 h. inhibition, % at 9.99 µM;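 active = drop in luminescence signal, shown as inhibition above about 50% in the replicate tests, limit read from the data, passing the limit was not always enough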;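 note: agonist challenge used bursicon conditioned medium at about half maximal strength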
An asterisk follows results filed as active; ? = inconclusive; · = not tested or not shown.

SMILES	CaV13 ICDI inh	TROY signal inh	XiGFP reactiv	TWEAK-Fn14 inh	LGR2 inh
CCOc1ccc(-n2nnnc2-c2nc3ccccc3s2)cc1	-4.5	61.7*	0.1	74.3*	26.9
O=C1C=C(O)c2c(O)cc(O)c(O)c2C1=O	·	5.7	·	69.8*	-12.4
FC(F)(F)c1cccc(NC(=S)NCc2ccc(Cl)cc2)c1	-3.5	59.6*	0.0	56.6*	-9.4
C[C@H]1CCCCO[C@@H](CN(C)Cc2ccc(C(F)(F)F)cc2)[C@@H](C)CN([C@@H](C)CO)C(=O)c2cc(NC(=O)Cc3ccccc3)ccc2O1	·	·	-0.1	·	10.6
O=C(Cc1ccccn1)N1CC(=O)N2[C@@H](CO)[C@@H](c3ccc(C#CC4CCCCC4)cc3)[C@@H]2C1	·	·	0.1	·	6.3
O=C(Nc1nc2ccc(S(=O)(=O)N3CCCC3)cc2s1)c1ccccn1	-6.7	-58.0	-0.2	-9.9	-51.9
c1csc(CCNc2ncnc3sc4c(c23)CCC4)c1	-5.2	54.0*	0.3	60.8*	·
O=[N+]([O-])c1ccc(S(=O)(=O)c2ccccc2)nc1	-4.1	57.5*	0.2	53.9*	52.5*
CNC[C@@H]1Oc2cc(C#CCN(C)C)ccc2S(=O)(=O)N([C@H](C)CO)C[C@H]1C	·	·	-1.4	·	3.3
COc1ccc(NC(=O)c2cccc(Oc3ccc([N+](=O)[O-])cc3Cl)c2)cc1	-13.4	23.6	0.1	58.9*	8.0
COc1ccc(CC(=O)Nc2nc(-c3ccc(F)c(F)c3)cs2)cc1	-6.9	55.3*	0.0	46.8	3.7
COCC(=O)N(C)C[C@H]1Oc2cc(-c3ccc(C#N)cc3)ccc2S(=O)(=O)N([C@@H](C)CO)C[C@@H]1C	·	·	-0.9	·	4.6
O=C(NCCc1cccc(Cl)c1)c1ccc(OC2CCN(Cc3ccccn3)CC2)cc1	-4.6	73.3*	0.1	82.3*	10.3
O=c1oc2cc(O)ccc2cc1S(=O)(=O)c1ccccc1	31.3*	6.4	0.1	5.1	-10.2
COc1ccc(OC)c(NC(=O)CSc2nc3ccccc3c(=O)n2CCNC(C)=O)c1	-5.2	-16.2	·	75.9*	·
Cc1ccc(Cl)cc1-c1cc(C(=O)NCc2cc(C(F)(F)F)cc(C(F)(F)F)c2)[nH]n1	-10.2	42.5	-0.1	61.0*	·
CCc1nnc(NC(=O)c2ccc(Cl)c(S(=O)(=O)N3CCc4ccccc4C3)c2)s1	-4.8	55.3*	0.0	14.3	9.3
CCOc1cc(/C=N/NC(=O)CN2CCOCC2)ccc1OCc1ccccc1	-18.5	2.2	0.0	-6.0	-2.4
C[C@@H]1CCCCO[C@@H](CN(C)C(=O)Cc2ccccc2)[C@H](C)CN([C@@H](C)CO)C(=O)c2cc(NS(=O)(=O)c3ccc(Cl)cc3)ccc2O1	·	·	0.0	·	14.1
COc1ccccc1NC1=C(N2CCCCC2)C(=O)c2ccccc2C1=O	·	57.7*	·	67.4*	·
Cc1nn(Cc2c(Cl)cccc2Cl)c(C)c1NC(=O)c1cn(-c2ccccc2)nc1-c1ccccc1	·	27.1	·	70.0*	·
CCN(CC)CCNCC(=O)N1c2ccccc2CCc2ccc(NC(=O)OC)cc21	-1.7	-3.9	0.2	105.0*	6.6
CN(C(=O)OC(C)(C)C)c1ccc(-c2nc3ccccc3s2)cc1	-9.2	89.0*	0.0	103.5*	99.1*
CCCNC(=O)N(C)C[C@@H]1Oc2ncc(-c3ccc(OC)cc3)cc2C(=O)N([C@@H](C)CO)C[C@H]1C	·	·	-1.4	·	15.4
CC(C)NC(=O)N(C)C[C@H]1Oc2ccc(NC(=O)Cc3ccccc3)cc2C(=O)N([C@@H](C)CO)C[C@H]1C	·	·	-0.7	·	-7.2
SMILES	CaV13 ICDI inh	TROY signal inh	XiGFP reactiv	TWEAK-Fn14 inh	LGR2 inh
CN(C)CC(=O)N[C@@H]1CC[C@H](CCNC(=O)C2CCCCC2)O[C@@H]1CO	·	·	0.2	·	-2.2
C[C@@H]1CCCCO[C@@H](CN(C)C(=O)Nc2cccc3ccccc23)[C@@H](C)CN([C@@H](C)CO)C(=O)c2cc(NC(=O)Cc3ccccc3)ccc2O1	·	·	-0.7	·	4.5
COC(=O)c1ccccc1NC(=O)c1ccc(COc2cc(C)cc(C)c2)o1	-5.6	1.3	·	-6.4	-10.1
COc1ccc(/C=C2/CCC(CN3CCOCC3)C2=O)cc1 (configuration not stated)	-7.3	-17.6	-0.1	65.8*	-8.9
Cc1ccc(-c2cc(C(=O)NCCCN3CCOCC3)no2)cc1	-5.6	21.7	·	74.5*	·
Cc1cc(C)n(-c2nc(N(c3ccccc3)c3ccccc3)nc(-n3nc(C)cc3C)n2)n1	·	9.8	·	106.1*	·
O=c1oc(-c2ccccc2)nc2sc3c(c12)CCCC3	·	-31.9	·	53.2*	-39.5
COc1ccc(NC(=O)/C(Cl)=C(/Cl)S(=O)(=O)Cc2ccc(C)cc2)cn1	·	85.5*	·	103.0*	·
COc1ccc(NS(=O)CCCc2ccccc2)cc1 (configuration not stated)	-10.4	41.6	0.0	54.3*	-8.9
[O-]C(=C(C(=S)Nc1cccc2ccccc12)[n+]1ccccc1)c1ccc2c(c1)OCCO2	·	79.2*	·	102.9*	·
Cn1c2c(c(=O)n(C)c1=O)C(C(F)(F)F)(C(F)(F)F)N=C(CCC1CCCCC1)N2	-5.1	53.0*	0.1	59.5*	74.5*
Oc1ccc2ccccc2c1N=Nc1ccc(F)cc1	-5.7	-42.1	0.0	-2.5	5.5
O=C(N/N=C/c1cn(Cc2ccccc2)c2ccccc12)c1cccnc1	2.3	7.0	0.0	53.6*	22.2
O=C1C2C3c4ccccc4C(c4ccccc43)C2c2nc3ccccc3n21 (configuration not stated)	-5.4	·	·	51.5*	5.3
COc1ccc2nc3oc(C(=O)NC4CCN(Cc5ccccc5)CC4)cc3cc2c1	-0.9	-14.8	·	53.5*	·
COc1cccc(NC(=O)N2CCc3nc(Nc4ccc(C(C)C)cc4)ncc3C2)c1	-9.7	71.0*	-0.1	74.8*	·
Cn1c2c(c(=O)n(C)c1=O)C(C(F)(F)F)(C(F)(F)F)N=C(c1ccccc1Cl)N2	-3.6	-15.5	·	-10.8	·
C=C(C(=O)c1ccccc1)C(CC(=O)c1ccccc1)c1ccccc1 (configuration not stated)	-5.6	11.1	0.0	71.4*	?
COC(=O)c1c(C)[nH]c(C(=O)C(C)OC(=O)C2CC(=O)N(CCc3ccccc3)C2)c1C (configuration not stated)	-3.6	-7.2	-0.1	9.0	·
CCCCN(CC)Cc1ccc(CNC(=S)Nc2ccc(C)cc2Cl)o1	9.3	42.1	-0.1	73.9*	2.0
CCc1nc2sc3c(c2c(=O)n1N)CC(C)(C)OC3	-10.0	2.8	0.1	-11.8	-17.9
O=C1c2ccc(Cl)cc2S(=O)(=O)c2cccc(C(=O)N3CCN(c4ncc(Br)cn4)CC3)c21	-10.3	28.7	-0.1	-19.6	14.4

Screening results as filed in PubChem.
